Converted amounts (≈) assume the structure as drawn. “And” between values parts separate entries of the source, which are not always exact repeats. Equal values may be shown once.
Columns and labels:
[1] = test system: Human alphaherpesvirus 1; assay: Minimum inhibitory concentration was determined against HSV-1 (G) in E6SM cell culture; type: functional, herpes simplex virus
Outline: (§1)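 Confluent E6SM cultures in microtiter trays were infected with 100 CCID50 of virus. After 1 h adsorption, residual virus was removed and cultures were incubated with varying compound concentrations. Cytopathicity was read once virus controls reached completion. The value is the concentration reducing virus-induced cytopathogenicity by 50%, as the mean of two independent determinations.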

[2] = test system: Human alphaherpesvirus 1; assay: Minimum inhibitory concentration was determined against HSV-1 (TK-/TK+VMW1837) in E6SM cell culture
[3] = Minimum inhibitory concentration was determined against HSV-1 (TK-KOS ACV) in E6SM cell culture; type: functional, herpes simplex virus; details: Human alphaherpesvirus 1; outline: as §1
[4] = Minimum inhibitory concentration was determined against HSV-2 (196) in E6SM cell culture; type: functional, herpes simplex virus; outline: as §1
[5] = test system: HEL; assay: Cytotoxicity concentration required to microscopically detectable alteration of cell morphology HEL; type: functional, Homo sapiens
[6] = (§2) Minimum inhibitory concentration was determined against HSV-1 (McIntyre) in E6SM cell culture; type: functional, herpes simplex virus; details: Human alphaherpesvirus 1; outline: as §1
[7] = test system: Cytomegalovirus; assay: Minimum inhibitory concentration was determined against CMV(Davis) in E6SM cell culture; type: functional; details: Human betaherpesvirus 5; outline: as §1
[8] = Minimum inhibitory concentration was determined against HSV-2 (Lyons) in E6SM cell culture; type: functional, herpes simplex virus; outline: as §1
[9] = test system: Cytomegalovirus; assay: Minimum inhibitory concentration was determined against CMV(AD169) in E6SM cell culture; type: functional; details: Human betaherpesvirus 5; outline: as §1
[10] = Minimum inhibitory concentration was determined against HSV-1 (KOS) in E6SM cell culture; type: functional, herpes simplex virus; outline: as §1
[11] = test system: Human alphaherpesvirus 1; assay: Minimum inhibitory concentration was determined against HSV-1 (F) in E6SM cell culture; type: functional, herpes simplex virus; outline: as §1
[12] = test system: Vero; assay: Cytotoxicity concentration required to microscopically detectable alteration of cell morphology in Vero; type: functional, Chlorocebus sabaeus
Outline: (§3)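 Cytotoxicity was scored as the minimum concentration giving a microscopically detectable change in normal cell morphology of E6SM, HeLa or Vero cell cultures.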

[13] = test system: E6SM; assay: Cytotoxicity concentration required to microscopically detectable alteration of cell morphology in E6SM; type: functional, Homo sapiens; outline: as §3
[14] = test system: Human alphaherpesvirus 3; assay: (§4) Minimum inhibitory concentration was determined against VZV (OKA) in HEL cells; type: functional
Outline: (§5)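 HEL cell cultures were infected with 20 PFU of virus and incubated with varying compound concentrations. The value is the concentration reducing virus plaque formation by 50%, as the mean of two independent determinations.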

[15] = test system: Human alphaherpesvirus 3; assay: (§6) Minimum inhibitory concentration was determined against VZV (TK-07/1) in HEL cells; type: functional; outline: as §5
[16] = test system: HeLa; assay: Cytotoxicity concentration required to microscopically detectable alteration of cell morphology in HeLa; type: functional, Homo sapiens; outline: as §3
[17] = test system: HEL; assay: Cytotoxicity concentration required to reduce cell growth by 50% in HEL; type: functional, Homo sapiens
Outline: (§7)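 In HEL cells, cytotoxicity was measured as inhibition of normal cell growth, and the value is the concentration reducing cell growth by 50%.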

[18] = test system: Human alphaherpesvirus 3; assay: (§8) Minimum inhibitory concentration was determined against VZV (TK-YS/R) in HEL cells; type: functional; outline: as §5
[19] = test system: Human alphaherpesvirus 1; assay: as §2; type: functional, herpes simplex virus; outline: as §1
[20] = Minimum inhibitory concentration was determined against HSV-2 (G) in E6SM cell culture; details: Human alphaherpesvirus 2
[21] = Minimum inhibitory concentration was determined against HSV-1 (TK-/TK+VMW1837) in E6SM cell culture; type: functional, herpes simplex virus; outline: as §1
[22] = test system: Human alphaherpesvirus 3; assay: (§9) Minimum inhibitory concentration was determined against VZV (YS) in HEL cells; type: functional; outline: as §5
[23] = Selectivity index was determined against VZV (YS) in HEL cells; type: functional
[24] = Selectivity index was determined against HSV-1 (F) in E6SM cell culture; type: functional
[25] = Selectivity index was determined against HSV-1 (TK-/TK+VMW1837) in E6SM cell culture; type: functional
[26] = Selectivity index was determined against CMV (Davis) in HEL cells; type: functional
[27] = Selectivity index was determined against VZV (TK-YS/R) in HEL cells; type: functional
[28] = test system: Human alphaherpesvirus 3; assay: as §8; type: functional; outline: as §5; remark: listed apart in the source
[29] = Selectivity index was determined against VZV (OKA) in HEL cells; type: functional
[30] = test system: Cytomegalovirus; assay: Minimum inhibitory concentration was determined against CMV (Davis) in HEL cell; type: functional; details: Human betaherpesvirus 5; outline: as §5
[31] = test system: Cytomegalovirus; assay: Minimum inhibitory concentration was determined in CMV (AD169) in HEL cell; type: functional; details: Human betaherpesvirus 5; outline: as §5
[32] = test system: HEL; assay: Cytotoxicity concentration required to inhibit the cell growth by 50% in HEL; type: functional, Homo sapiens; outline: as §7
[33] = test system: Cytomegalovirus; assay: Minimum inhibitory concentration was determined against CMV (AD 169) in HEL cells; type: functional; details: Human betaherpesvirus 5; outline: as §5
[34] = Selectivity index was determined against CMV (AD 169) in HEL cells; type: functional
[35] = test system: Cytomegalovirus; assay: Minimum inhibitory concentration was determined in CMV (Davis) in HEL cell; type: functional; details: Human betaherpesvirus 5; outline: as §5
[36] = Minimum inhibitory concentration was determined against HSV-2 (G) in E6SM cell culture; type: functional, herpes simplex virus; outline: as §1
[37] = Selectivity index was determined againstHSV-2 (196) in E6SM cell culture; type: functional
[38] = Selectivity index was determined in HSV-1 (KOS) in E6SM cell culture; type: functional
[39] = Selectivity index was determined against HSV-2 (Lyons) in E6SM cell culture; type: functional
[40] = test system: Human alphaherpesvirus 3; assay: as §8
[41] = test system: Human alphaherpesvirus 2; assay: Minimum inhibitory concentration was determined against HSV-2 (G) in E6SM cell culture
[42] = test system: Human alphaherpesvirus 3; assay: as §4
[43] = test system: Human alphaherpesvirus 3; assay: as §6
[44] = as §9; details: Human alphaherpesvirus 1
[45] = Human alphaherpesvirus 1, read-out: MIC
[46] = Human alphaherpesvirus 3, read-out: MIC

Nc1nc2c(ncn2COC(CO)CO)c(=O)[nH]1 [GANCICLOVIR]
MIC [1]: 2 ng/mL (≈ 0.00784 µM)
MIC [2]: 0.01 µg/mL (≈ 0.0392 µM)
MIC [3]: 0.48 µg/mL (≈ 1.88 µM)
MIC ([4]; Human alphaherpesvirus 2): 0.001 µg/mL (≈ 0.00392 µM)
Cytotoxicity [5]: > 50 µg/mL
MIC [6]: 1 ng/mL (≈ 0.00392 µM)
MIC [7]: 0.8 µg/mL (≈ 3.13 µM)
MIC [8]: 0.001 µg/mL (≈ 0.00392 µM)
MIC [9]: 0.6 µg/mL (≈ 2.35 µM)
MIC [10, 45]: 1 ng/mL (≈ 0.00392 µM)
MIC [11, 45]: 1 ng/mL (≈ 0.00392 µM)
Cytotoxicity [12]: > 100 µg/mL
Cytotoxicity [13]: > 50 µg/mL

Nc1ccn(C[C@@H](CO)OCP(=O)(O)O)c(=O)n1.O.O [CIDOFOVIR]
Cytotoxicity [5]: > 50 µg/mL
MIC [7]: 0.2 µg/mL
MIC [9]: 0.08 µg/mL
Cytotoxicity [13]: > 50 µg/mL

O=c1[nH]c(=O)n([C@H]2C[C@H](O)[C@@H](CO)O2)cc1/C=C/Br [BRIVUDINE]
MIC [14, 46]: 0.003 µg/mL (≈ 0.00901 µM)
MIC [15, 46]: > 20 µg/mL
Cytotoxicity [16]: > 400 µg/mL
MIC [3]: > 80 µg/mL
Cytotoxicity [17]: > 50 µg/mL
MIC [4, 45]: > 80 µg/mL
MIC [18]: > 50 µg/mL
Cytotoxicity [5]: > 200 µg/mL
MIC [19, 45]: 1 ng/mL (≈ 0.003 µM)
MIC [8]: > 80 µg/mL
MIC [20]: > 80 µg/mL
MIC [10, 45]: 1 ng/mL (≈ 0.003 µM)
MIC [21, 45]: > 80 µg/mL
MIC [11, 45]: 1 ng/mL (≈ 0.003 µM)
MIC [22, 46]: 0.03 µg/mL (≈ 0.0901 µM)
Cytotoxicity [12]: > 400 µg/mL
Cytotoxicity [13]: > 400 µg/mL

Nc1nc(O)c2ncn(C3C=CC(CO)C(O)C3)c2n1 (stereo not drawn)
MIC [14]: 1.9 µg/mL and 0.64 µg/mL
Selectivity index [23]: >16 and >40
MIC [15]: 5.8 µg/mL and 2.1 µg/mL
Selectivity index [24]: >5 and >2
Selectivity index [25]: >1.6 and >4
Cytotoxicity [16]: 400 µg/mL
Selectivity index [26]: >12 and >25
Selectivity index [27]: >3 and >7
MIC [28]: 6.8 µg/mL (≈ 24.5 µM)
Cytotoxicity [17]: > 20 µg/mL
MIC [4]: 0.07 µg/mL (≈ 0.252 µM)
MIC [4, 45]: 0.1 µg/mL (≈ 0.361 µM)
Selectivity index [29]: >10 and >30
MIC [18]: 2.8 µg/mL (≈ 10.1 µM)
MIC [30]: 1.7 µg/mL (≈ 6.13 µM)
MIC [31]: 0.6 µg/mL (≈ 2.16 µM)
Cytotoxicity [32]: > 20 µg/mL
MIC [19]: 4 ng/mL (≈ 0.0144 µM)
MIC [19, 45]: 4 ng/mL (≈ 0.0144 µM)
MIC [8]: 0.07 µg/mL (≈ 0.252 µM)
MIC [33]: 1.5 µg/mL (≈ 5.41 µM)
Selectivity index [34]: >13 and >30
MIC [35]: 0.8 µg/mL (≈ 2.89 µM)
MIC [36]: 0.05 µg/mL (≈ 0.18 µM)
MIC [36, 45]: 0.07 µg/mL (≈ 0.252 µM)
Selectivity index [37]: > 160
MIC [10]: 2 ng/mL (≈ 0.00721 µM)
MIC [10, 45]: 3 ng/mL (≈ 0.0108 µM)
MIC [21]: 0.01 µg/mL (≈ 0.0361 µM)
MIC [21, 45]: 0.01 µg/mL (≈ 0.0361 µM)
Selectivity index [38]: > 5000
MIC [11]: 2 ng/mL (≈ 0.00721 µM)
MIC [11, 45]: 3 ng/mL (≈ 0.0108 µM)
Selectivity index [39]: >2.2 and >5
MIC [22]: 1.2 µg/mL and 0.49 µg/mL

Nc1nc2c(ncn2COCCO)c(=O)[nH]1 [ACYCLOVIR]
MIC [3]: 9.6 µg/mL (≈ 42.6 µM)
MIC ([4]; Human alphaherpesvirus 2): 0.02 µg/mL (≈ 0.0888 µM)
MIC [40]: 28 µg/mL (≈ 124 µM)
MIC [41]: 0.02 µg/mL (≈ 0.0888 µM)
MIC [42]: 0.8 µg/mL (≈ 3.55 µM)
MIC [6]: 5 ng/mL (≈ 0.0222 µM)
MIC [8]: 0.02 µg/mL (≈ 0.0888 µM)
MIC [10, 45]: 10 ng/mL (≈ 0.0444 µM)
MIC ([21]; Human alphaherpesvirus 1): 0.07 µg/mL (≈ 0.311 µM)
MIC [43]: 13 µg/mL (≈ 57.7 µM)
MIC [11, 45]: 3 ng/mL (≈ 0.0133 µM)
Cytotoxicity [12]: > 400 µg/mL
Cytotoxicity [13]: > 50 µg/mL
MIC [44]: 1.1 µg/mL (≈ 4.88 µM)

Source: ChEMBL document CHEMBL1133586, “The cyclohexene ring system as a furanose mimic: synthesis and antiviral activity of both enantiomers of cyclohexenylguanine” (2000)
